Assay results from different studies.
Compare with care: the assays were run in different laboratories. Values after ≈ are worked out from the molar mass of the structure shown.
Organism: Pseudomonas aeruginosa

SMILES | assay | test system | conditions | quantity | value
O=c1cccccc1S | microbial growth, broth dilution | ATCC27853 | – | MIC80 | > 71.4 µM
C=CCOc1c(C)c(O)c(C(=O)/C=C/c2ccccc2)c(OC)c1C | microbial killing, broth dilution | ATCC27853 | – | MBC | > 5000 µg/mL
CC1(C)S[C@@H]2[C@H](NC(=O)[C@H](N)c3ccc(O)cc3)C(=O)N2[C@H]1C(=O)O | microbial growth, disc diffusion | ATCC27853 | 250 µg/mL | inhibition zone | 9.38 mm
CC(C)CC1NC(=O)C(C(=O)NC(C(=O)NC2C(=O)N3C2SC(C)(C)C3C(=O)O)c2ccccc2)=C1O (stereo not shown) | microbial growth, well diffusion | PAO1 | 200 µM | inhibition zone | 11.7 mm
CC(C)Oc1c(NC(=O)c2ccc(NC(=O)[C@H](CC(N)=O)NC(=O)c3ccc(CNC(=O)c4ccc(C#N)cc4)cc3)cc2)ccc(C(=O)Nc2ccc(C(=O)O)cc2)c1O | microbial growth | PA14 | – | MIC | > 64 µg/mL
CCCCCC(=O)Oc1c(C)c(O)c(C(=O)/C=C/c2ccccc2)c(OC)c1C | microbial killing, broth dilution | ATCC27853 | – | MBC | > 5000 µg/mL
CC(C)Oc1c(NC(=O)c2ccc(NC(=O)[C@H](CC(N)=O)NC(=O)c3ccc(NC(=O)c4ccccc4)cc3)cc2)ccc(C(=O)Nc2ccc(C(=O)O)cc2)c1O | microbial growth | PA14 | – | MIC | > 64 µg/mL
C=CCCCCCCCCCCCC(O)CC(O)CO (stereo not shown) | microbial growth, broth dilution | ATCC27853 | – | IC50 | > 200 µg/mL
O=c1cccccc1Sc1cccccc1=O | microbial growth, broth dilution | ATCC27853 | – | MIC80 | > 71.4 µM
CC(C)Oc1c(NC(=O)c2ccc(NC(=O)[C@H](CC(N)=O)NC(=O)c3ccc(-c4nn[nH]c4-c4ccc(C#N)cc4)cc3)cc2)ccc(C(=O)Nc2ccc(C(=O)O)cc2)c1O | microbial growth | PA14 | – | MIC | > 64 µg/mL
COc1c(C)c(OS(=O)(=O)c2ccc3ccccc3c2)c(C)c(O)c1C(=O)/C=C/c1ccccc1 | microbial killing, broth dilution | ATCC27853 | – | MBC | > 5000 µg/mL
CC[C@H]1OC(=O)[C@H](C)[C@@H](O[C@H]2C[C@@](C)(OC)[C@@H](O)[C@H](C)O2)[C@H](C)[C@@H](O[C@@H]2O[C@H](C)C[C@H](N(C)C)[C@H]2O)[C@](C)(O)C[C@@H](C)/C(=N\OCOCCOC)[C@H](C)[C@@H](O)[C@]1(C)O | microbial growth, disc diffusion | ATCC9721 | 20000 µg/mL, 24 h | inhibition zone | 19 mm
COc1cc(C=CC(=O)CC(c2ccc(N(C)C)cc2)n2ccnc2)ccc1O (stereo not shown) | microbial growth, disc diffusion | ATCC27853 | 500 µg/mL | inhibition zone | 23.3 mm
CC1(C)SC2C(NC(=O)C(NC(=O)C3=C(O)C(Cc4ccsc4)NC3=O)c3ccccc3)C(=O)N2C1C(=O)O (stereo not shown) | microbial growth, well diffusion | PAO1 | 200 µM | inhibition zone | 11 mm
COc1c(C)c(OC(=O)c2ccc(C)cc2)c(C)c(O)c1C(=O)/C=C/c1ccccc1 | microbial killing, broth dilution | ATCC27853 | – | MBC | > 5000 µg/mL
CCN1CCN(C(=O)N[C@@H](C(=O)N[C@@H]2C(=O)N3[C@@H]2SC(C)(C)[C@@H]3C(=O)O)c2ccccc2)C(=O)C1=O | microbial growth, well diffusion | PAO1 | 200 µM | inhibition zone | 19 mm
CCn1cc(C(=O)O)c(=O)c2cc(F)c(N3CCNCC3)cc21 | microbial killing, broth dilution | ATCC9027 | – | MBC | 2 µM

SMILES | assay | test system | conditions | quantity | value
O=C(Sc1cccccc1=O)c1ccccc1C(F)(F)F | microbial growth, broth dilution | ATCC27853 | – | MIC80 | > 71.4 µM
CC(C)Oc1c(NC(=O)c2ccc(NC(=O)[C@H](CC(N)=O)NC(=O)c3ccc(NC(=O)c4cc(C#N)cn4C)cc3)cc2)ccc(C(=O)Nc2ccc(C(=O)O)cc2)c1O | microbial growth | PA14 | – | MIC | > 64 µg/mL
COc1cc(C=Cc2cc(-c3ccccc3)nc(O)n2)ccc1O | microbial growth, disc diffusion | ATCC27853 | 250 µg/mL | inhibition zone | 6 mm
COc1c(C)c(O)c(C)c(O)c1C(=O)/C=C/c1ccccc1 | microbial killing, broth dilution | ATCC27853 | – | MBC | > 5000 µg/mL
C#CCCCCCCCCC=CCC(O)CC(O)CO (stereo not shown) | microbial growth, broth dilution | ATCC27853 | – | IC50 | > 200 µg/mL
CC(C)Oc1c(NC(=O)c2ccc(NC(=O)[C@H](CC(N)=O)NC(=O)c3ccc(NC(=O)C(C)Oc4ccc(C#N)cc4)cc3)cc2)ccc(C(=O)Nc2ccc(C(=O)O)cc2)c1O (stereo partly shown) | microbial growth | PA14 | – | MIC | > 64 µg/mL
COc1cc(Cc2cnc(N)nc2N)cc(OC)c1OC | microbial killing, broth dilution | – | 48 h | MBC | 16 µg/mL
O=C(Sc1cccccc1=O)c1ccccc1 | microbial growth, broth dilution | ATCC27853 | – | MIC80 | > 71.4 µM
COc1c(C)c(OS(=O)(=O)c2ccc3ccccc3c2)c(C)c(OS(=O)(=O)c2ccc3ccccc3c2)c1C(=O)/C=C/c1ccccc1 | microbial growth, well diffusion | ATCC27853 | 5 µg/mL | inhibition zone | 14 mm
COc1cc(C=CC(=O)CC(c2ccc([N+](=O)[O-])cc2)n2ccnc2)ccc1O (stereo not shown) | microbial growth, disc diffusion | ATCC27853 | 250 µg/mL | inhibition zone | 6 mm
CN1CC(O)=C(C(=O)NC(C(=O)NC2C(=O)N3C2SC(C)(C)C3C(=O)O)c2ccccc2)C1=O (stereo not shown) | microbial growth, well diffusion | PAO1 | 200 µM | inhibition zone | 12.3 mm
COc1cc(C=Cc2cc(-c3ccc(N(C)C)cc3)nc(O)n2)ccc1O | microbial growth, disc diffusion | ATCC27853 | 500 µg/mL | inhibition zone | 7.67 mm
C[C@H]1NCc2cc(-c3ccc4c(=O)c(C(=O)O)cn(C5CC5)c4c3OC(F)F)ccc21 | microbial growth, broth dilution | – | clinical isolate | MIC50 | 2 µg/mL (≈ 4.69 µM)
COc1c(C)c(OC)c(C(=O)/C=C/c2ccccc2)c(OC)c1C | microbial killing, broth dilution | ATCC27853 | – | MBC | > 5000 µg/mL
CC1(C)SC2C(NC(=O)C(NC(=O)C3=C(O)C4(CC4)NC3=O)c3ccccc3)C(=O)N2C1C(=O)O (stereo not shown) | microbial growth, well diffusion | PAO1 | 200 µM | inhibition zone | 12 mm
COc1c(C)c(OC(=O)c2ccccc2)c(C)c(O)c1C(=O)/C=C/c1ccccc1 | microbial killing, broth dilution | ATCC27853 | – | MBC | > 5000 µg/mL
CC(C)c1ccc(O)c(=O)cc1 | microbial growth, broth dilution | ATCC27853 | – | MIC80 | > 71.4 µM
